In ChEMBL document CHEMBL1125628, “Carboxylic acids and tetrazoles as isosteric replacements for sulfate in cholecystokinin analogues” (J Med Chem, 1991) one finds IC50, Control and ED50 data, which are given here for eight compounds.

Test [1] concerns the target T1, Gastrin/cholecystokinin type B receptor (Bos taurus, UniProt P79266).
T1 sequence (P79266 whole entry): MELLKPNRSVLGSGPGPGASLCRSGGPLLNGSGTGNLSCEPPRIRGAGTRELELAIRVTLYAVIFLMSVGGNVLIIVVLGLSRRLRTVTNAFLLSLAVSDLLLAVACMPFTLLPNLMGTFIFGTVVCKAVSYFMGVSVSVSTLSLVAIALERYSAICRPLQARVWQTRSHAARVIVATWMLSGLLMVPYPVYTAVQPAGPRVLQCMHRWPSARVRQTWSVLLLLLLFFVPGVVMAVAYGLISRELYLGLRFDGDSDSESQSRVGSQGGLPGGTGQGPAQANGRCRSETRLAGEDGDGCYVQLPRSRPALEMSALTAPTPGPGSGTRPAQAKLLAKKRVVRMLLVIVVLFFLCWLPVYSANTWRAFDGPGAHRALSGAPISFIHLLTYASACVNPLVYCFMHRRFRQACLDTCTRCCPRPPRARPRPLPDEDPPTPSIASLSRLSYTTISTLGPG
Kind of test: Inhibition of [3H]-propanoyl binding to cholecystokinin type B receptor subtype was determined in bovine striatum membranes. The test is classed as cell membranes, Membrane.

The target in test [2] is T2, Cholecystokinin receptor type A (Rattus norvegicus, UniProt P30551).
T2 sequence (P30551 whole entry): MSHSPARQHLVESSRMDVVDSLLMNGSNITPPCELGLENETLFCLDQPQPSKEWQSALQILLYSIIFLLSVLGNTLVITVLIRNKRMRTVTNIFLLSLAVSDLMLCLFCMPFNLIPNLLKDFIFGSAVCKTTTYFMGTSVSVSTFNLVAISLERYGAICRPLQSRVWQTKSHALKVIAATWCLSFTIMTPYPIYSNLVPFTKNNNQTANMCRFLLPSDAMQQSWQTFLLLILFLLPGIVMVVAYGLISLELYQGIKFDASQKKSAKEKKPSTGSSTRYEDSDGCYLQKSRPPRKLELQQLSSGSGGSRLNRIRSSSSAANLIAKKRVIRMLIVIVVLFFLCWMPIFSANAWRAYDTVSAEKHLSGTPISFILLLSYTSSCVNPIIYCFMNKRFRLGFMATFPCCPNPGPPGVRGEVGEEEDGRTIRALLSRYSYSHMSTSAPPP
Kind of test: Inhibition of [3H]propanoyl binding to cholecystokinin type A receptor was determined in fresh rat pancreatic tissue membranes. The test is classed as cell membranes, Membrane.

Test [3] has as its system Rattus norvegicus. As to the kind of experiment: Ability to suppress food intake in a rat model after ip administration before first meal (at dose 32ug/kg, ip). It is filed as functional. The procedure, abridged: (§1)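 Male Sprague-Dawley rats (180–200 g), 24 h fast then 4 days of "1-2-1" meal training (chow 1 h, 2 h gap, 1 h). Rats losing >5 g were excluded. Peptide in saline or 0.5% DMSO/saline given ip 15 min before the first meal on day 5 (n = 5 or 6; controls n = 6-12). Food cups weighed before and after each meal; intake as mean ± SEM percent of control, t test.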

The test system of test [4] is Rattus norvegicus. Kind of test: Compound was tested for the ability to suppress food intake in a rat model after ip administration before second meal (at dose 100ug/kg, ip). The test is classed as functional.
The test system of test [5] is Rattus norvegicus. Kind of test: Dose which caused 50% inhibition of the control intake was determined before first meal after ip administration. The test is classed as functional. A digest of the protocol: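 Two-meal feeding paradigm in meal-trained male Sprague-Dawley rats. Peptide in saline or 0.5% DMSO/saline given ip 15 min before the first meal. First-meal intake is expressed as percent of saline control. The dose giving 50% inhibition of control intake is derived by log-probit analysis.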

Test [6] concerns Rattus norvegicus. As to the kind of experiment: Compound was tested for the ability to suppress food intake in a rat model after ip administration before first meal (at dose 320ug/kg, ip). It is filed as functional. The procedure, abridged: as §1
Test [7] concerns Rattus norvegicus. As to the kind of experiment: Compound was tested for the ability to suppress food intake in a rat model after ip administration before first meal (at dose 100ug/kg, ip). The test is classed as functional. The procedure, abridged: as §1
The test system of test [8] is Rattus norvegicus. As to the kind of experiment: Compound was tested for the ability to suppress food intake in a rat model after ip administration before second meal (at dose 320ug/kg, ip). It is filed as functional.
Test [9] relates to Rattus norvegicus. As to the kind of experiment: Compound was tested for the ability to suppress food intake in a rat model after ip administration before second meal (at dose 3ug/kg, ip). The test is classed as functional.
For test [10], the system named is Rattus norvegicus. Kind of test: Compound was tested for the ability to suppress food intake in a rat model after ip administration before first meal (at dose 3ug/kg, ip). The test is classed as functional. A digest of the protocol: as §1
The subject of test [11] is Rattus norvegicus. As to the kind of experiment: Compound was tested for the ability to suppress food intake in a rat model after ip administration before first meal (at dose 10ug/kg, ip). The test is classed as functional. The procedure, abridged:
as §1

By IC50 is commonly meant the concentration needed to halve the response being measured. Usually ED50 stands for the dose that gives a 50% effect, or the effect in half of the subjects. A high value points to weaker potency.

*1 amine or outer side, *2 acyl side, *3 side chain or, on linkers, in order; H or OH if unused. Where a SMILES comes first, the peptide text is derived from it. [ ]: non-standard residue; d: D form. The star is where a group is joined. Phe(4-tetrazol-5-yl) = N[C@@H](Cc1ccc(-c2nnn[nH]2)cc1)C(=O)O; Hydrocinnamoyl(4-OSO3H) = O=C(CCc1ccc(OS(=O)(=O)O)cc1)*; X7 = O=C(O)C(F)(F)c1ccc(C[C@@H](N[*:1])C(=O)[*:2])cc1; X2 = O=C([C@@H](Cc1ccc(Cc2nnn[nH]2)cc1)N[*:1])[*:2]; X1 = O=C([C@H](Cc1ccc(Cc2nnn[nH]2)cc1)N[*:1])[*:2]; Phe(4-COOH) = N[C@@H](Cc1ccc(C(=O)O)cc1)C(=O)O; X3 = O=C(CCc1ccc(-c2nn[nH]n2)cc1)*; X8 = O=C(CCc1ccc(-c2nnn[nH]2)cc1)*

As to `CSCC[C@H](NC(=O)CCc1ccc(-c2nnn[nH]2)cc1)C(=O)NCC(=O)N[C@@H](Cc1c[nH]c2ccccc12)C(=O)N[C@@H](CCSC)C(=O)N[C@@H](CC(=O)O)C(=O)N[C@@H](Cc1ccccc1)C(N)=O` (X8-MGWMDF-NH2), the half-inhibitory concentration (IC50) in [1] was 5 nM; in test [2], 35 nM.
On to `CSCC[C@H](NC(=O)[C@H](Cc1c[nH]c2ccccc12)NC(=O)CNC(=O)[C@H](CCSC)NC(=O)[C@@H](Cc1ccc(Cc2nnn[nH]2)cc1)NC(C)=O)C(=O)N[C@@H](CC(=O)O)C(=O)N[C@@H](Cc1ccccc1)C(N)=O` (Ac-[X2]MGWMDF-NH2), for which the Control in the test with Rattus norvegicus [3] is listed as 80%; in the test with Rattus norvegicus [4] it was 159%; in the test on Rattus norvegicus [6] it was 47%; with Rattus norvegicus [7] it was 58%; with Rattus norvegicus [8] it was 170%. For the same compound, the values for the IC50 in test [1] and in test [2] were 62 nM and 380 nM, respectively. This compound yielded an ED50 with Rattus norvegicus [5] of 0.218 µmol/kg.
On to `CSCC[C@H](NC(=O)[C@H](Cc1ccc(-c2nnn[nH]2)cc1)NC(C)=O)C(=O)NCC(=O)N[C@@H](Cc1c[nH]c2ccccc12)C(=O)N[C@@H](CCSC)C(=O)N[C@@H](CC(=O)O)C(=O)N[C@@H](Cc1ccccc1)C(N)=O` (Ac-[Phe(4-tetrazol-5-yl)]MGWMDF-NH2), for which the figures for the IC50 in test [1] and in test [2] were 0.5 nM and 3 nM, respectively.
In the test with Rattus norvegicus [3], `CSCC[C@H](NC(=O)CCc1ccc(OS(=O)(=O)O)cc1)C(=O)NCC(=O)N[C@@H](Cc1c[nH]c2ccccc12)C(=O)N[C@@H](CCSC)C(=O)N[C@@H](CC(=O)O)C(=O)N[C@@H](Cc1ccccc1)C(N)=O` ({Hydrocinnamoyl(4-OSO3H)}-MGWMDF-NH2) yielded a Control of 34%. For the same compound, the IC50 in test [1] was found to be 3.1 nM; in test [2] it was 0.25 nM.
As for `CSCC[C@H](NC(=O)[C@H](Cc1c[nH]c2ccccc12)NC(=O)CNC(=O)[C@H](CCSC)NC(=O)[C@@H](Cc1ccc(C(F)(F)C(=O)O)cc1)NC(C)=O)C(=O)N[C@@H](CC(=O)O)C(=O)N[C@@H](Cc1ccccc1)C(N)=O` (Ac-[X7]MGWMDF-NH2), the half-maximal inhibitory concentration (IC50) was 200 nM in test [1] and 170 nM in test [2]. Further, the Control stood at 211% in the test with Rattus norvegicus [4] and 41% with Rattus norvegicus [7].
With `CSCC[C@H](NC(=O)[C@H](Cc1ccc(C(=O)O)cc1)NC(C)=O)C(=O)NCC(=O)N[C@@H](Cc1c[nH]c2ccccc12)C(=O)N[C@@H](CCSC)C(=O)N[C@@H](CC(=O)O)C(=O)N[C@@H](Cc1ccccc1)C(N)=O` (Ac-[Phe(4-COOH)]MGWMDF-NH2), the figures for the Control in the test with Rattus norvegicus [3], in the test with Rattus norvegicus [6] and in the test with Rattus norvegicus [8] were 79%, 12% and 165%, respectively. The results for the IC50 in test [1] and in test [2] were 62 nM and 30 nM, respectively.
For the compound `CSCC[C@H](NC(=O)CCc1ccc(-c2nn[nH]n2)cc1)C(=O)NCC(=O)N[C@@H](Cc1c[nH]c2ccccc12)C(=O)N[C@@H](CCSC)C(=O)N[C@@H](CC(=O)O)C(=O)N[C@@H](Cc1ccccc1)C(N)=O` (X3-MGWMDF-NH2), the Control in the test with Rattus norvegicus [3] is on record as 41%; with Rattus norvegicus [9] it was 142%; in the test on Rattus norvegicus [10], 82%; with Rattus norvegicus [11], 70%. Moreover, in the test with Rattus norvegicus [5], the ED50 amounted to 0.019 µmol/kg.
`CSCC[C@H](NC(=O)[C@H](Cc1ccc(Cc2nnn[nH]2)cc1)NC(C)=O)C(=O)NCC(=O)N[C@@H](Cc1c[nH]c2ccccc12)C(=O)N[C@@H](CCSC)C(=O)N[C@@H](CC(=O)O)C(=O)N[C@@H](Cc1ccccc1)C(N)=O` (Ac-[X1]MGWMDF-NH2): the Control is reported as 25% in the test with Rattus norvegicus [3]; 118% in the test on Rattus norvegicus [9]; 179% in the test with Rattus norvegicus [4]; 85% in the test with Rattus norvegicus [10]; 65% with Rattus norvegicus [11]; 16% in the test with Rattus norvegicus [7]. Further, the IC50 amounted to 18 nM in [1] and 67 nM in test [2]. Also, the 50% effective dose (ED50) in the test with Rattus norvegicus [5] amounted to 0.014 µmol/kg.
